Test results reported in ChEMBL document CHEMBL1137710, “Synthesis and in vitro antitumor activity of new quinoxaline derivatives” (2009).

Tests used:
Assay type in all cases: functional
[1] = system: MDA-MB-231; assay: Growth inhibition of human MDA-MB-231 cells after 48 hrs by sulforhodamine B assay; details: MDA-MB-231, 48 h
Procedure, shortened: (§1)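 NCI 60-human-tumor-cell-line panel, with compounds tested over a 5-log dose range. Values are taken from dose-response curves as log10 molar concentrations: GI50 is 50% net growth inhibition, TGI is total growth inhibition, and LC50 is 50% net cell death.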

[2] = system: SK-MEL-5; assay: Growth inhibition of human SK-MEL-5 cells after 48 hrs by sulforhodamine B assay; details: SK-MEL-5, 48 h; procedure, shortened: as §1
[3] = system: SF-295; assay: Growth inhibition of human SF295 cells after 48 hrs by sulforhodamine B assay; details: SF-295, 48 h; procedure, shortened: as §1
[4] = system: MCF7; assay: Anticancer activity against human MCF7 cells assessed as cell growth at 100 uM after 48 hrs by sulforhodamine B assay; details: MCF7, 48 h, read-out: Activity
[5] = system: UO-31; assay: Growth inhibition of human UO31 cells after 48 hrs by sulforhodamine B assay; details: UO-31, 48 h
Procedure, shortened: (§2)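 Run in the NCI 60-human-tumour-cell-line panel, tested over a 5-log dose range. Dose–response curves gave three values per cell line, each as a log10 molar concentration: GI50 (50% inhibition of net cell growth), TGI (total inhibition of net growth) and LC50 (50% net cell death). The mean graph midpoint is the arithmetic mean over all lines, with insensitive lines entered at the highest concentration tested.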

[6] = system: NCI-H460; assay: Growth inhibition of human NCI-H460 cells after 48 hrs by sulforhodamine B assay; details: NCI-H460, 48 h; procedure, shortened: as §1
[7] = system: OVCAR-3; assay: Growth inhibition of human OVCAR-3 cells after 48 hrs by sulforhodamine B assay; details: OVCAR-3, 48 h; procedure, shortened: as §1
[8] = system: KM12; assay: Growth inhibition of human KM12 cells after 48 hrs by sulforhodamine B assay; details: KM12, 48 h; procedure, shortened: as §1
[9] = system: MCF7; assay: Growth inhibition of human MCF7 cells after 48 hrs by sulforhodamine B assay; details: MCF7, 48 h; procedure, shortened: as §1
[10] = system: SF-268; assay: Anticancer activity against human SF268 cells assessed as cell growth at 100 uM after 48 hrs by sulforhodamine B assay; details: SF-268, 48 h, read-out: Activity
[11] = system: 786-0; assay: Growth inhibition of human 786-0 cells after 48 hrs by sulforhodamine B assay; details: 786-0, 48 h; procedure, shortened: as §1
[12] = system: UACC-257; assay: Growth inhibition of human UACC257 cells after 48 hrs by sulforhodamine B assay; details: UACC-257, 48 h; procedure, shortened: as §2
[13] = system: CAKI-1; assay: Growth inhibition of human Caki1 cells after 48 hrs by sulforhodamine B assay; details: CAKI-1, 48 h; procedure, shortened: as §1
[14] = system: NCI-H322M; assay: Growth inhibition of human NCI-H322M cells after 48 hrs by sulforhodamine B assay; procedure, shortened: as §1
[15] = system: IGROV-1; assay: Growth inhibition of human IGROV1 cells after 48 hrs by sulforhodamine B assay; details: IGROV-1, 48 h; procedure, shortened: as §1
[16] = system: HOP-62; assay: Growth inhibition of human HOP62 cells after 48 hrs by sulforhodamine B assay; details: HOP-62, 48 h; procedure, shortened: as §1
[17] = system: PC-3; assay: Growth inhibition of human PC3 cells after 48 hrs by sulforhodamine B assay; details: PC-3, 48 h; procedure, shortened: as §1
[18] = system: NCI-H460; assay: Anticancer activity against human NCI-H460 cells assessed as cell growth at 100 uM after 48 hrs by sulforhodamine B assay; details: NCI-H460, 48 h, read-out: Activity
[19] = system: OVCAR-5; assay: Growth inhibition of human OVCAR5 cells after 48 hrs by sulforhodamine B assay; details: OVCAR-5, 48 h; procedure, shortened: as §1
[20] = system: SNB-19; assay: Growth inhibition of human SNB19 cells after 48 hrs by sulforhodamine B assay; details: SNB-19, 48 h; procedure, shortened: as §2
[21] = system: NCI-H522; assay: Growth inhibition of human NCI-H522 cells after 48 hrs by sulforhodamine B assay; details: NCI-H522, 48 h; procedure, shortened: as §1
[22] = system: TK-10; assay: Growth inhibition of human TK10 cells after 48 hrs by sulforhodamine B assay; details: TK-10, 48 h; procedure, shortened: as §2
[23] = system: SF-268; assay: Growth inhibition of human SF268 cells after 48 hrs by sulforhodamine B assay; details: SF-268, 48 h; procedure, shortened: as §1
[24] = system: MDA-MB-435; assay: Growth inhibition of human MDA-MB-435 cells after 48 hrs by sulforhodamine B assay; details: MDA-MB-435, 48 h; procedure, shortened: as §1
[25] = system: SK-OV-3; assay: Growth inhibition of human SKOV3 cells after 48 hrs by sulforhodamine B assay; details: SK-OV-3, 48 h; procedure, shortened: as §1
[26] = system: OVCAR-4; assay: Growth inhibition of human OVCAR4 cells after 48 hrs by sulforhodamine B assay; details: OVCAR-4, 48 h; procedure, shortened: as §1
[27] = system: COLO 205; assay: Growth inhibition of human COLO205 cells after 48 hrs by sulforhodamine B assay; details: COLO 205, 48 h; procedure, shortened: as §1
[28] = system: U-251; assay: Growth inhibition of human U251 cells after 48 hrs by sulforhodamine B assay; details: U-251, 48 h; procedure, shortened: as §2
[29] = system: OVCAR-8; assay: Growth inhibition of human OVCAR8 cells after 48 hrs by sulforhodamine B assay; details: OVCAR-8, 48 h; procedure, shortened: as §1
[30] = Growth inhibition of human Hs 578T cells after 48 hrs by sulforhodamine B assay; procedure, shortened: as §1
[31] = read-out: pLC50 (the source's name) (converted)

Q: What does the source list for Nc1cc(N)c2nc(-c3ccccc3)c(NCc3ccc(F)cc3)nc2c1?
A: GI50 [1]: 2.14 µM; CC50 [1, 31]: 19.5 µM; TGI ([1]; read-out: pTGI (converted)): 5.13 µM; GI50 [2]: 1.86 µM; CC50 [2, 31]: 6.92 µM; TGI ([2]; read-out: pTGI (converted)): 3.63 µM; GI50 [3]: 3.47 µM; LC50 (50% net cell kill) [3]: 64.6 µM; TGI ([3]; read-out: pTGI (converted)): 13.5 µM; growth at 100 µM [4]: 1%; GI50 [5]: 3.8 µM; CC50 [5, 31]: > 100 µM; TGI ([5]; read-out: pTGI (converted)): > 100 µM; GI50 [6]: 4.07 µM; LC50 (50% net cell kill) [6]: > 100 µM; TGI ([6]; read-out: pTGI (converted)): 25.7 µM; GI50 [7]: 2.4 µM; CC50 [7, 31]: > 100 µM; TGI ([7]; read-out: pTGI (converted)): 6.46 µM; GI50 [8]: 2.82 µM; LC50 (50% net cell kill) [8]: > 100 µM; TGI ([8]; read-out: pTGI (converted)): 7.41 µM; GI50 [9]: 3.02 µM; CC50 [9, 31]: > 100 µM; TGI ([9]; read-out: pTGI (converted)): > 100 µM; growth at 100 µM [10]: 1%; GI50 [11]: 23.4 µM; CC50 [11, 31]: > 100 µM; TGI ([11]; read-out: pTGI (converted)): 61.7 µM; GI50 [12]: 2.04 µM; CC50 [12, 31]: 8.91 µM; TGI ([12]; read-out: pTGI (converted)): 4.27 µM; GI50 [13]: 15.1 µM; CC50 [13, 31]: 89.1 µM; TGI ([13]; read-out: pTGI (converted)): 37.2 µM; GI50 [14]: 3.47 µM; LC50 [14]: 40.7 µM; TGI ([14]; read-out: pTGI (converted)): 11.5 µM; GI50 [15]: 3.09 µM; CC50 [15, 31]: > 100 µM; TGI ([15]; read-out: pTGI (converted)): > 100 µM; GI50 [16]: 38.9 µM; LC50 [16]: > 100 µM; TGI ([16]; read-out: pTGI (converted)): > 100 µM; GI50 [17]: 3.47 µM; CC50 [17, 31]: > 100 µM; TGI ([17]; read-out: pTGI (converted)): 15.5 µM; growth at 100 µM [18]: 1%; GI50 [19]: 2.63 µM; CC50 [19, 31]: > 100 µM; TGI ([19]; read-out: pTGI (converted)): 7.59 µM; GI50 [20]: 6.61 µM; LC50 [20]: 52.5 µM; TGI ([20]; read-out: pTGI (converted)): 20 µM; GI50 [21]: > 100 µM; LC50 [21]: > 100 µM; TGI ([21]; read-out: pTGI (converted)): > 100 µM; GI50 [22]: 5.89 µM; CC50 [22, 31]: 53.7 µM; TGI ([22]; read-out: pTGI (converted)): 20 µM; GI50 [23]: 2.82 µM; LC50 [23]: 40.7 µM; TGI ([23]; read-out: pTGI (converted)): 7.59 µM; GI50 [24]: 2 µM; CC50 [24, 31]: 6.92 µM; TGI ([24]; read-out: pTGI (converted)): 3.72 µM; GI50 [25]: 12.9 µM; CC50 [25, 31]: 53.7 µM; TGI ([25]; read-out: pTGI (converted)): 26.3 µM; GI50 [26]: 1.7 µM; CC50 [26, 31]: 60.3 µM; TGI ([26]; read-out: pTGI (converted)): 8.13 µM; GI50 [27]: 2.51 µM; LC50 (50% net cell kill) [27]: > 100 µM; TGI ([27]; read-out: pTGI (converted)): 6.17 µM; GI50 [28]: 1.58 µM; LC50 (50% net cell kill) [28]: 6.31 µM; TGI ([28]; read-out: pTGI (converted)): 3.16 µM; GI50 [29]: 2.63 µM; CC50 [29, 31]: 21.9 µM; TGI ([29]; read-out: pTGI (converted)): 6.03 µM; GI50 [30]: 4.9 µM; CC50 [30, 31]: > 100 µM; TGI ([30]; read-out: pTGI (converted)): > 100 µM
